Source: ChEMBL document CHEMBL1153830, “Treatment of a clinically relevant plant-pathogenic fungus with an agricultural azole causes cross-resistance to medical azoles and potentiates caspofungin efficacy” (2007)
Activity calls are given as the source filed them.

Key:
[1] = tested on: Colletotrichum graminicola; assay: Fungicidal activity against tebuconazole-adapted wild type Colletotrichum graminicola CgM2 assessed as metabolically inactive hyphae at 0.025 ug/ml after 3 days by FUN1 staining-based fluorescence microscopy; format: functional, organism-based
In short: (§1)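 Mycelia were grown 3 days in liquid complete medium with drug at 0–5 μg/ml. Staining used 50 μM FUN-1 in 2% glucose and 10 mM HEPES (pH 7.2), 1 h at 27°C. Viability was scored by epifluorescence microscopy with a GFP-LP filter. Negative controls were killed with 70% ethanol for 30 min before staining.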

[2] = tested on: Colletotrichum graminicola; assay: Fungicidal activity against tebuconazole-adapted wild type Colletotrichum graminicola CgM2 assessed as cell wall rigidity deffect-related increase in apical cell diameter at 0.025 ug/ml after 3 days by differential interference contrast microscopy; format: functional, organism-based
In short: (§2)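 Mycelia were grown 3 days in liquid complete medium with caspofungin at 0–5 μg/ml. Cell wall rigidity and hyphal swelling were judged by Nomarski (DIC) light microscopy.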

[3] = tested on: Colletotrichum graminicola; assay: Fungicidal activity against tebuconazole-adapted wild type Colletotrichum graminicola CgM2 assessed as cell death at 0.25 ug/ml after 3 days by FUN1 staining-based fluorescence microscopy; format: functional, organism-based; in short: as §1
[4] = tested on: Colletotrichum graminicola; assay: Fungicidal activity against tebuconazole-adapted wild type Colletotrichum graminicola CgM2 assessed as cell wall rigidity deffect-related cell wall swelling at 0.25 ug/ml after 3 days by differential interference contrast microscopy; format: functional, organism-based; in short: as §2
[5] = tested on: Colletotrichum graminicola; assay: Fungicidal activity against tebuconazole-adapted wild type Colletotrichum graminicola CgM2 assessed as increase in metabolically inactive hyphal count at 2.5 ug/ml after 3 days by FUN1 staining-based fluorescence microscopy; format: functional, organism-based; in short: as §1
[6] = tested on: Colletotrichum graminicola; assay: Fungicidal activity against tebuconazole-adapted wild type Colletotrichum graminicola CgM2 assessed as deffects in cell wall rigidity at 2.5 ug/ml after 3 days by differential interference contrast microscopy; format: functional, organism-based; in short: as §2
[7] = tested on: Colletotrichum graminicola; assay: Fungicidal activity against tebuconazole-nonadapted wild type Colletotrichum graminicola CgM2 infected in excised human skin assessed as inhibition of invasive colonized hyphal growth at epidermis at ED50 after 4 days by Uvitex-2B staining-based fluorescence microscopy; format: functional, organism-based
In short: (§3)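 Excised human skin from reduction mammoplasty, all pieces from one donor, cut to 20 mm discs. Each disc got 15–20 prick wounds and 100 μl of 10^6 conidia/ml. Discs sat in a Franz diffusion cell at 32°C over isotonic NaCl for up to 4 days. Drug was applied at ED50, ED90 or 2× ED90, three pieces per condition. Biopsies were cryosectioned and Uvitex 2B-stained; hyphal area per section was measured by fluorescence.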

[8] = tested on: Colletotrichum graminicola; assay: Fungicidal activity against tebuconazole-nonadapted wild type Colletotrichum graminicola CgM2 infected in excised human skin assessed as inhibition of invasive colonized hyphal growth at epidermis at ED90 after 4 days by Uvitex-2B staining-based fluorescence microscopy; format: functional, organism-based; in short: as §3
[9] = tested on: Colletotrichum graminicola; assay: Fungicidal activity against tebuconazole-nonadapted wild type Colletotrichum graminicola CgM2 assessed as inhibition of radial growth rate at 23 degC in darkness; format: functional
In short: (§4)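 Radial growth on solid complete medium, 23°C, darkness. Colony diameters were read at 3 and 6 days after inoculation and compared with drug-free control plates. Azoles and picoxystrobin were dissolved in 12% (wt/vol) Cremophor EL and tested at 0–2.5 μg/ml. Caspofungin, amphotericin B and nystatin were dissolved in water and tested from 0.00025 μg/ml; caspofungin plates used sucrose (10 mg/ml) in place of glucose.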

[10] = tested on: Colletotrichum graminicola; assay: Fungicidal activity against tebuconazole-adapted wild type Colletotrichum graminicola CgM2 assessed as inhibition of radial growth rate at 23 degC in darkness; format: functional; in short: as §4
[11] = tested on: Colletotrichum graminicola; assay: Fungicidal activity against tebuconazole-nonadapted wild type Colletotrichum graminicola CgM2 assessed as metabolically inactive hyphae at 0.025 ug/ml after 3 days by FUN1 staining-based fluorescence microscopy; format: functional, organism-based; in short: as §1
[12] = tested on: Colletotrichum graminicola; assay: Fungicidal activity against tebuconazole-nonadapted wild type Colletotrichum graminicola CgM2 assessed as deffects in cell wall rigidity at 0.025 ug/ml after 3 days by differential interference contrast microscopy; format: functional, organism-based; in short: as §2
[13] = tested on: Colletotrichum graminicola; assay: Fungicidal activity against tebuconazole-nonadapted wild type Colletotrichum graminicola CgM2 assessed as metabolically inactive hyphae at 0.25 ug/ml after 3 days by FUN1 staining-based fluorescence microscopy; format: functional, organism-based; in short: as §1
[14] = tested on: Colletotrichum graminicola; assay: Fungicidal activity against tebuconazole-nonadapted wild type Colletotrichum graminicola CgM2 assessed as deffects in cell wall rigidity at 0.25 ug/ml after 3 days by differential interference contrast microscopy; format: functional, organism-based; in short: as §2
[15] = tested on: Colletotrichum graminicola; assay: Fungicidal activity against tebuconazole-nonadapted wild type Colletotrichum graminicola CgM2 assessed as deffects in cell wall rigidity at hyphal apex at 0.25 ug/ml after 3 days by differential interference contrast microscopy; format: functional, organism-based; in short: as §2
[16] = tested on: Colletotrichum graminicola; assay: Fungicidal activity against tebuconazole-nonadapted wild type Colletotrichum graminicola CgM2 assessed as cell death at 2.5 ug/ml after 3 days by FUN1 staining-based fluorescence microscopy; format: functional, organism-based; in short: as §1
[17] = tested on: Colletotrichum graminicola; assay: Fungicidal activity against tebuconazole-nonadapted wild type Colletotrichum graminicola CgM2 assessed as deffects in cell wall rigidity at 2.5 ug/ml after 3 days by differential interference contrast microscopy; format: functional, organism-based; in short: as §2
[18] = tested on: Colletotrichum graminicola; assay: Fungicidal activity against tebuconazole-nonadapted wild type Colletotrichum graminicola CgM2 infected in excised human skin assessed as inhibition of invasive colonized hyphal growth at epidermis at twofold ED90 after 4 days by Uvitex-2B staining-based fluorescence microscopy; format: functional, organism-based; in short: as §3
[19] = tested on: Colletotrichum graminicola; assay: Fungicidal activity against tebuconazole-nonadapted wild type Colletotrichum graminicola CgM2 infected in excised human skin assessed as inhibition of invasive colonized hyphal growth at dermis at ED50 after 4 days by Uvitex-2B staining-based fluorescence microscopy; format: functional, organism-based; in short: as §3
[20] = tested on: Colletotrichum graminicola; assay: Fungicidal activity against tebuconazole-nonadapted wild type Colletotrichum graminicola CgM2 infected in excised human skin assessed as inhibition of invasive colonized hyphal growth at dermis at ED90 after 4 days by Uvitex-2B staining-based fluorescence microscopy; format: functional, organism-based; in short: as §3
[21] = tested on: Colletotrichum graminicola; assay: Fungicidal activity against tebuconazole-adapted wild type Colletotrichum graminicola CgM2 infected in excised human skin assessed as inhibition of invasive colonized hyphal growth at epidermis at ED90 after 4 days by Uvitex-2B staining-based fluorescence microscopy; format: functional, organism-based; in short: as §3
[22] = tested on: Colletotrichum graminicola; assay: Fungicidal activity against tebuconazole-adapted wild type Colletotrichum graminicola CgM2 infected in excised human skin assessed as inhibition of invasive colonized hyphal growth at dermis at ED90 after 4 days by Uvitex-2B staining-based fluorescence microscopy; format: functional, organism-based; in short: as §3
[23] = tested on: Colletotrichum graminicola; assay: Fungicidal activity against tebuconazole-adapted wild type Colletotrichum graminicola CgM2 infected in excised human skin assessed as inhibition of invasive colonized hyphal growth at hypodermis at ED90 after 4 days by Uvitex-2B staining-based fluorescence microscopy; format: functional, organism-based; in short: as §3
[24] = Colletotrichum graminicola, CgM2, read-out: ED50 (the source's name)

CC[C@H](C)C[C@H](C)CCCCCCCCC(=O)N[C@H]1C[C@@H](O)[C@@H](NCCN)NC(=O)[C@@H]2[C@@H](O)CCN2C(=O)[C@H]([C@H](O)CCN)NC(=O)[C@H]([C@H](O)[C@@H](O)c2ccc(O)cc2)NC(=O)[C@@H]2C[C@@H](O)CN2C(=O)[C@H]([C@@H](C)O)NC1=O [CASPOFUNGIN]
active: Activity [1] | Activity [2] | Activity [3] | Activity [4] | Activity [5] | Activity [13] | Activity [14] | Activity [15] | Activity [16] | Activity [17] | Activity [21] | Activity [22] | Activity [23]
0.032 µg/mL: EC50 [9, 24]
0.006 µg/mL: EC50 [10, 24]
1.281 µg/mL: ED90 [9]
inactive: Activity [6] | Activity [7] | Activity [8] | Activity [11] | Activity [12] | Activity [18] | Activity [19] | Activity [20]
0.77 µg/mL: ED90 [10]
